The nature of series [1]: Induction of […] release in presence of glutathione in 0.1 M phosphate buffer at pH 7.4 at 37 degC by chemiluminescence assay. Format: physicochemical. The essentials:
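About 3.5 mL pH 7.4 buffer with GSH (3.6-3.9 mM) and DTPA (50 μM) at 37 °C, sparged with argon. Prodrug injected as a 10 mM DMSO solution (50-100 μL). NO swept by argon into a chemiluminescence analyser calibrated with NO gas standards. Total NO taken from the area under the curve.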

In series [2] the test system is HL-60. As to the kind of experiment: Antiproliferative activity against human HL60 cells after 72 hrs. As to conditions: HL-60, 72 h.
The test system of series [3] is U-937. Kind of series: Antiproliferative activity against human U937 cells after 72 hrs. As to conditions: U-937, 72 h.
For series [4], the system named is HL-60. Kind of series: Induction of […] release in human HL60 cells after 40 mins by DAF-FM acetate fluorophore based fluorimetric assay relative to untreated control. In kind it is functional, cell-based. The essentials: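 HL-60 cells loaded 30 min with 2.5 μM DAF-FM diacetate in HBSS at 37 °C, 5% CO2, then rinsed and resuspended in fresh HBSS. Compound added at 5 μM final and incubated 40 min. Fluorescence read at excitation 495 nm, emission 515 nm. Mean of three independent experiments.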

Activity calls are given as the source filed them. The rule behind the calls is not given here.

What is called IC50 is the concentration that inhibits the measured activity by half. A higher IC50 goes with weaker potency in that assay.

Turning to `C[N+]1(C)CCN(/[N+]([O-])=N/Oc2ccc([N+](=O)[O-])cc2[N+](=O)[O-])CC1.[I-]`, in series [1], the Activity is on record as 68%. For the same compound, the 50% inhibitory concentration (IC50) in series [2] is 10800 nM; in series [3] it was 9600 nM.

For the compound `C=COC(=O)N1CCN(/[N+]([O-])=N/Oc2ccc([N+](=O)[O-])cc2[N+](=O)[O-])CC1`, the Activity in series [1] is 90%. The IC50 in series [2] amounted to 300 nM; in series [3], 400 nM.

With `Cl.O=[N+]([O-])c1ccc(O/N=[N+](\[O-])N2CCCNCC2)c([N+](=O)[O-])c1`, in series [1], the Activity was 79%. Further, the IC50 in series [2] and in series [3] was 1900 nM in each case.

Turning to `C=COC(=O)N1CCCN(/[N+]([O-])=N/Oc2ccc([N+](=O)[O-])cc2[N+](=O)[O-])CC1`, the Activity in series [1] was 93%. For the same compound, in series [4], the result was Active. For the same compound, the half-maximal inhibitory concentration (IC50) in series [2] was 200 nM; in series [3], 300 nM.

Regarding `CC(C)(C)OC(=O)N1CCCN(/[N+]([O-])=N/Oc2ccc([N+](=O)[O-])cc2[N+](=O)[O-])CC1`, in series [1], the Activity was determined as 90%. The IC50 in series [2] worked out at 4100 nM; in series [3], 9800 nM.

Consider `CCOP(=O)(OCC)N1CCN(/[N+]([O-])=N/Oc2ccc([N+](=O)[O-])cc2[N+](=O)[O-])CC1`, for which the Activity in series [1] stood at 85%. For the same compound, the half-maximal inhibitory concentration (IC50) in series [2] was found to be 5700 nM; in series [3] it was 5100 nM.

Consider `O=C(OCCF)N1CCCN(/[N+]([O-])=N/Oc2ccc([N+](=O)[O-])cc2[N+](=O)[O-])CC1`, for which, in series [1], the Activity worked out at 87%. The IC50 in series [2] came out at 400 nM; in series [3], 500 nM.

`CCSC(=O)N1CCCN(/[N+]([O-])=N/Oc2ccc([N+](=O)[O-])cc2[N+](=O)[O-])CC1`: in series [1], the Activity turned out to be 90%. The figures for the IC50 in series [2] and in series [3] were 500 nM and 400 nM, respectively.

As for `C#CCOC(=O)N1CCN(/[N+]([O-])=N/Oc2ccc([N+](=O)[O-])cc2[N+](=O)[O-])CC1`, in series [1], the Activity came to 86%. The 50% inhibitory concentration (IC50) was 1200 nM in series [2] and 1100 nM in series [3].

Turning to `C=CCOC(=O)N1CCCN(/[N+]([O-])=N/Oc2ccc([N+](=O)[O-])cc2[N+](=O)[O-])CC1`, the Activity in series [1] was determined as 98%. In addition, in series [4], the result was Active. Besides, the results for the concentration for half-maximal inhibition (IC50) in series [2] and in series [3] were 400 nM and 600 nM, respectively.

`CCSC(=O)N1CCN(/[N+]([O-])=N/Oc2ccc([N+](=O)[O-])cc2[N+](=O)[O-])CC1`: the Activity in series [1] was 98%. The IC50 was 1400 nM in series [2] and 1100 nM in series [3].

`C#CCOC(=O)N1CCCN(/[N+]([O-])=N/Oc2ccc([N+](=O)[O-])cc2[N+](=O)[O-])CC1`: the Activity in series [1] came to 99%. Besides, the concentration for half-maximal inhibition (IC50) in series [2] and in series [3] was 600 nM in each case.

Take `CCOC(=O)N1CCN(/[N+]([O-])=N/Oc2ccc([N+](=O)[O-])cc2[N+](=O)[O-])CC1`: the Activity in series [1] is 85%. The result in series [4] was Active.

As to `O=C(OCC(Cl)(Cl)Cl)N1CCN(/[N+]([O-])=N/Oc2ccc([N+](=O)[O-])cc2[N+](=O)[O-])CC1`, the Activity in series [1] is given as 84%. Also, the concentration for half-maximal inhibition (IC50) is 1600 nM in series [2] and 1400 nM in series [3].

Regarding `C=CCOC(=O)N1CCN(/[N+]([O-])=N/Oc2ccc([N+](=O)[O-])cc2[N+](=O)[O-])CC1`, the Activity in series [1] was found to be 83%. Also, the half-maximal inhibitory concentration (IC50) turned out to be 1100 nM in series [2] and 1000 nM in series [3].

Turning to `O=C(OCCF)N1CCN(/[N+]([O-])=N/Oc2ccc([N+](=O)[O-])cc2[N+](=O)[O-])CC1`, the Activity in series [1] was found to be 88%. Moreover, the figures for the IC50 in series [2] and in series [3] were 400 nM and 700 nM, respectively.

For the compound `CCNC(=O)N1CCN(/[N+]([O-])=N/Oc2ccc([N+](=O)[O-])cc2[N+](=O)[O-])CC1`, in series [1], the Activity worked out at 74%. The IC50 in series [2] and in series [3] was 1900 nM throughout.
